{
  "source": "paper PMC10692396",
  "about": "(Acta Pharmaceutica Sinica. B, 2023)",
  "key": {"glioma cell lines": {"tested_on": "glioma cell lines", "assay": "Cell viability", "type": "cell-based", "conditions": "read-out: IC50 against glioma cell lines", "method_in_brief": "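GL261, DBT, D283, U87MG and U251 cells were plated, left overnight, then given a range of test compound concentrations for 72 h at 37 °C, 5% CO2. Growth was read by CCK-8. D283 was grown in MEM with 10% FBS, 1% NEAA and 1% NaP. Lines were STR-authenticated.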"}, "CSF1R": {"biological_target": "CSF1R (Homo sapiens, UniProt P07333)", "sequence (P07333 20-972)": "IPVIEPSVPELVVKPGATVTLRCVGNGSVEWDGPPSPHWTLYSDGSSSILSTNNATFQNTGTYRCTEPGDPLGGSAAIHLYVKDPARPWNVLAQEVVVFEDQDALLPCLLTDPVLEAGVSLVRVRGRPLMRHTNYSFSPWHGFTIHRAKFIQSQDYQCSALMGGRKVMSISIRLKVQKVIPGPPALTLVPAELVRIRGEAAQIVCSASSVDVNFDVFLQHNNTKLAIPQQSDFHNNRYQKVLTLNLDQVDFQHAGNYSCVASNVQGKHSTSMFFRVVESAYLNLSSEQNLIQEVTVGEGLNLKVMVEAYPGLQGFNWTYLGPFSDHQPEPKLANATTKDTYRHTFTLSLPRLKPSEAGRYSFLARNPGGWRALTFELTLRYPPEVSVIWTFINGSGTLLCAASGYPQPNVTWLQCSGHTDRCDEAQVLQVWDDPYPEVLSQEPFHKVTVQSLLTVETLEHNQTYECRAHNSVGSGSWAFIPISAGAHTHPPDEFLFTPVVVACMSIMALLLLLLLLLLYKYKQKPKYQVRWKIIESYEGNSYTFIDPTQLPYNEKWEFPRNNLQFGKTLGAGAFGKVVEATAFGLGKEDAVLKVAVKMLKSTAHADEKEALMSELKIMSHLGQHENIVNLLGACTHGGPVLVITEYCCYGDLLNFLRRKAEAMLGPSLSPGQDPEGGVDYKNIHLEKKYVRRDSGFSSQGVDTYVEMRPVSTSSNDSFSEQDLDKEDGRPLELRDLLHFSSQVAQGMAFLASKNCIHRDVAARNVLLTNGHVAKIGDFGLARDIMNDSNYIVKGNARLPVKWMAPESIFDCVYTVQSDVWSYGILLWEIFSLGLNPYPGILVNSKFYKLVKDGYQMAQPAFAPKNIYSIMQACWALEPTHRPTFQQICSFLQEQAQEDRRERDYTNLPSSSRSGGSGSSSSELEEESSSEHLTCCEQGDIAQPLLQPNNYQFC", "assay": "Surface plasmon resonance", "type": "binding", "conditions": "Biacore 8K, protein immobilized on CM5 chip", "method_in_brief": "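Human CSF1R was directly immobilized on a CM5 chip (Biacore 8K), with test compound as analyte. Multi-cycle kinetics used 180 s injection and 180 s dissociation.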"}, "[1]": {"tested_on": "phosphorylation of RET in tumor tissue", "assay": "RET phosphorylation in tumor tissue", "type": "in vivo", "conditions": "data not shown"}, "[2]": {"assay": "Pharmacokinetics and brain distribution", "type": "in vivo, CD-1 mice", "conditions": "male, CD-1, mouse, po, 10 mg/kg", "method_in_brief": "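Thirty male CD-1 mice were split into six groups, one per sampling time (0.5, 1, 2, 4, 8, 24 h), after a single oral 10 mg/kg dose. Plasma was taken from retro-orbital blood. Brains were collected after intracardial perfusion, rinsed in saline, blotted, weighed and homogenized in MeOH-ACN (1/1, 5 mL/g tissue).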"}, "c-Kit": {"biological_target": "c-Kit (Homo sapiens, UniProt P10721)", "sequence (P10721 26-976)": "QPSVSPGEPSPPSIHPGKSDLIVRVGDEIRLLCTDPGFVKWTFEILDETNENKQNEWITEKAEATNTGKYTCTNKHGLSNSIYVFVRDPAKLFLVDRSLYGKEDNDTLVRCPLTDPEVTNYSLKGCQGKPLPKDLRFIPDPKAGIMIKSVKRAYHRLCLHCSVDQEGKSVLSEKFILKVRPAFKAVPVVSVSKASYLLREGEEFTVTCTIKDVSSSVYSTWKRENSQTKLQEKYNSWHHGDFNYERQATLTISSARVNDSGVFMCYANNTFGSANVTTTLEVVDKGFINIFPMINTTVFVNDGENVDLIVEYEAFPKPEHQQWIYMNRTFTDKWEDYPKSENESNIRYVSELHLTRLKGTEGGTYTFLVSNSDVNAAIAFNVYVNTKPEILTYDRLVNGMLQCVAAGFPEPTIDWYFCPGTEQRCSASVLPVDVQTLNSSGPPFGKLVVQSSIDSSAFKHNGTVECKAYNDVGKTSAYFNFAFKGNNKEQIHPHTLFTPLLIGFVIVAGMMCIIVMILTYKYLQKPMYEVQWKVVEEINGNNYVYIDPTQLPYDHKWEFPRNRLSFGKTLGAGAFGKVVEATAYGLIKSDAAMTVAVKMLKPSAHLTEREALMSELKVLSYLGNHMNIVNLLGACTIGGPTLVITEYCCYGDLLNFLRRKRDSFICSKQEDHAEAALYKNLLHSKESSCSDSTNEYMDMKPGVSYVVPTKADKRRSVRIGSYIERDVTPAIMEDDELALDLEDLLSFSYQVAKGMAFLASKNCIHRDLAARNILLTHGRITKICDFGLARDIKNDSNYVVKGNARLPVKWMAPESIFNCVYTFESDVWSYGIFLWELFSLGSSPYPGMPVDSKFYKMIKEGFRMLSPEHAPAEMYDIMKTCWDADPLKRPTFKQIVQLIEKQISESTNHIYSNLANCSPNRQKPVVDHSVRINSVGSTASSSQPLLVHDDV", "assay": "ELISA kinase assay", "type": "biochemical"}, "DBT mouse glioma [3]": {"tested_on": "DBT mouse glioma", "assay": "DBT subcutaneous model in immunocompetent mice", "type": "in vivo, BALB/c mice", "conditions": "10 mg/kg twice daily", "method_in_brief": "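BALB/c mice received 5 × 10^6 DBT cells in 200 μL PBS s.c. in the right flank. At about 120 mm3 they were randomized to control or 10 mg/kg (n = 6/group), dosed orally twice daily. Tumor size and body weight were measured three times weekly, and growth was expressed as RTV, mean ± SEM. CD8 was stained by IHC and scored by the multiplicative quick score method.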"}, "VEGFR-1": {"biological_target": "VEGFR-1 (Homo sapiens, UniProt P17948)", "sequence (P17948 27-1338)": "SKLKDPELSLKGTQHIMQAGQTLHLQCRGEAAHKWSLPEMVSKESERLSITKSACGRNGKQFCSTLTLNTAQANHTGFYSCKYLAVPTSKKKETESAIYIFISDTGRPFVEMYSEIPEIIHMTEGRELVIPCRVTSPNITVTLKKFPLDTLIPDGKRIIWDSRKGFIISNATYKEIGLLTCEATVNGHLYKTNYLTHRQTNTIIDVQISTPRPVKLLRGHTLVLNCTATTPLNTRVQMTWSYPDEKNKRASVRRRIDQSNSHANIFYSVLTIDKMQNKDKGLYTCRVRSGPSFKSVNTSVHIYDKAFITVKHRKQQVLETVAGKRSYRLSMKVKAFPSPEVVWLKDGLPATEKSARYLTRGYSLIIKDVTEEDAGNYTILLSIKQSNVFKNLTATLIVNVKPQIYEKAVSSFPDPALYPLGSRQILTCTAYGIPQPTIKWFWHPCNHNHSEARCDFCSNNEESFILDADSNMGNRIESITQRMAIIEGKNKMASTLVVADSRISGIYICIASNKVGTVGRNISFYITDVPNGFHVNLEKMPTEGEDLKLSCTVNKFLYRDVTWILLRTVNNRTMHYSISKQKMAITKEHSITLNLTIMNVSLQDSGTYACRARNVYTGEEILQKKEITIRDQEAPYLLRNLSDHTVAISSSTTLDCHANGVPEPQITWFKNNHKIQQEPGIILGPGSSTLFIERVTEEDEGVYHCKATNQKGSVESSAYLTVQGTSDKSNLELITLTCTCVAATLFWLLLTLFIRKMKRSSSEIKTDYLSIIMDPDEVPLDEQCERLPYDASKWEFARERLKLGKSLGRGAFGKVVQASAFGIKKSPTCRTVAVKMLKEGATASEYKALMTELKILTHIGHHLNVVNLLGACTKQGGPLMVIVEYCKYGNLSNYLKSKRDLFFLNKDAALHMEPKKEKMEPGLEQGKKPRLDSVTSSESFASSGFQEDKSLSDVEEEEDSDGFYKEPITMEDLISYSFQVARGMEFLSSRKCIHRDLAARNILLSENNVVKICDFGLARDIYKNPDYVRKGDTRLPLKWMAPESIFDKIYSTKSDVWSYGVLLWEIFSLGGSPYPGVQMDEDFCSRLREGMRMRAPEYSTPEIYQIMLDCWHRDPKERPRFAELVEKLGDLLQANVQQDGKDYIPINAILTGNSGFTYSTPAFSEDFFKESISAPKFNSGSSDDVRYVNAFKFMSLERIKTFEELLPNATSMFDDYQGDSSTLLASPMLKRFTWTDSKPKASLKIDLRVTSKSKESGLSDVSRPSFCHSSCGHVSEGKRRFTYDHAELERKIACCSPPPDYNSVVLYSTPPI", "assay": "ELISA kinase assay", "type": "biochemical"}, "panel of 328 kinases": {"tested_on": "panel of 328 kinases", "assay": "Kinase profiling, whole panel", "type": "biochemical, human", "conditions": "0.1 μmol/L SYHA1813"}, "tube formation of HUVECs": {"tested_on": "tube formation of HUVECs", "assay": "Tube formation assay", "type": "cell-based, Human", "conditions": "VEGF 100 ng/mL, 8 h, concentration-dependent", "method_in_brief": "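HUVECs were starved 24 h, then seeded at 20,000 cells/well on growth-factor-reduced Matrigel. Graded test compound concentrations and VEGF (final 100 ng/mL) were added for 8 h. Tubes were photographed through a stereoscope at 4×.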"}, "[4]": {"tested_on": "recurrent high-grade glioma", "assay": "First-in-human phase I trial", "type": "in vivo, patients"}, "[5]": {"tested_on": "cells with high expression of Aurora-B", "assay": "Cytotoxicity in Aurora-B high cells", "type": "cell-based", "conditions": "data not shown"}, "VEGFR-3": {"biological_target": "VEGFR-3 (Homo sapiens, UniProt P35916)", "sequence (P35916 25-1363)": "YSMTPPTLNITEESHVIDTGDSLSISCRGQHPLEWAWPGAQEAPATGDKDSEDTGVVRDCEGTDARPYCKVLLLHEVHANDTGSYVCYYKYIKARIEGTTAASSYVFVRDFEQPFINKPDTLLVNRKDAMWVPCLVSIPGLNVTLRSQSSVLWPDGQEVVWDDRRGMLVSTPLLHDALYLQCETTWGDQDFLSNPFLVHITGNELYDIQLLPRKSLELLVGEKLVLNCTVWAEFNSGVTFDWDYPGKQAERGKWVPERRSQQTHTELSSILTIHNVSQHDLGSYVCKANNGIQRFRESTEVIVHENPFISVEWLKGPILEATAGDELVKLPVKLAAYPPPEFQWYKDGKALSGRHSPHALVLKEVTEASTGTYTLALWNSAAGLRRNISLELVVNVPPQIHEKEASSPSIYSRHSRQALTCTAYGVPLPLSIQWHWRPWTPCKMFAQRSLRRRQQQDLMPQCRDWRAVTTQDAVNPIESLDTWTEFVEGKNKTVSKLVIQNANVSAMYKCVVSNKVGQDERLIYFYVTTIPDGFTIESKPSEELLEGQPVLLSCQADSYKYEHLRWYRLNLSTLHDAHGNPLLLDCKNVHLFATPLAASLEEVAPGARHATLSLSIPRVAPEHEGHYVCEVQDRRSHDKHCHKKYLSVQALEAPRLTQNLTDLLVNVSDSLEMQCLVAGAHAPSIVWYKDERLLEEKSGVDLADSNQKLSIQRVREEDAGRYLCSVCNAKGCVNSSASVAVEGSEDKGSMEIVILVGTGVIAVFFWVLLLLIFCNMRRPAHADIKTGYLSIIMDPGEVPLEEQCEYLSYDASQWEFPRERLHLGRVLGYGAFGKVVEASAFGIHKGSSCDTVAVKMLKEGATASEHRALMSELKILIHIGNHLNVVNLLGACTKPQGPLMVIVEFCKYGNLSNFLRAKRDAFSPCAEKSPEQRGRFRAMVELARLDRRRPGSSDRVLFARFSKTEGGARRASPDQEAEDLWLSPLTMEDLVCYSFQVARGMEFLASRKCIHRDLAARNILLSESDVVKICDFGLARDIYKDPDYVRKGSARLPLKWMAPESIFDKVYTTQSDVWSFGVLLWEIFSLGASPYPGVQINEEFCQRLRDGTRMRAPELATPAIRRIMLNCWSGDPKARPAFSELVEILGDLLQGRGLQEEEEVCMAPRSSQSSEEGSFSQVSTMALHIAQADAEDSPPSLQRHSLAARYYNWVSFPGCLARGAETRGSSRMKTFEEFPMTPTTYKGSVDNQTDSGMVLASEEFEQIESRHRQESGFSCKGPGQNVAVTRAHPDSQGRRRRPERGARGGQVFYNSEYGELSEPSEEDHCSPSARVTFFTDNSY", "assay": "ELISA kinase assay", "type": "biochemical"}, "PDGFRα (V561D)": {"biological_target": "PDGFRα (V561D) (Homo sapiens, UniProt P16234, V561D)", "assay": "ELISA kinase assay", "type": "biochemical"}, "[6]": {"tested_on": "neovascularization in chick embryos", "assay": "Chicken chorioallantoic membrane", "type": "in vivo", "conditions": "CAM assay, 48 h", "method_in_brief": "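Fertilized eggs were incubated 7 days at 37 °C, 50% humidity. Suction at the broad end made a false air sac, and a 1 cm2 shell window was opened. Glass coverslips (0.5 cm × 0.5 cm) soaked in test compound or vehicle were laid between preexisting vessels, followed by a further 48 h incubation. Neovascular zones beside the coverslips were photographed under a stereomicroscope.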"}, "phosphorylation of CSF1R": {"tested_on": "phosphorylation of CSF1R", "assay": "Western blot of CSF1R signaling in BMDM", "type": "cell-based, mouse", "conditions": "BMDM cells, CSF1 stimulation", "method_in_brief": "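Fresh mouse BMDMs (2.5 × 10^6/well) were grown 7 days with 10 ng/mL CSF1, with a medium change at day 3. Cells were serum-starved 6 h, given test compound for 2 h, then stimulated with 50 ng/mL CSF1 for 15 min. BCA-normalized SDS lysates were blotted for p-CSF1R, CSF1R, p-AKT and AKT. Densitometry was normalized to tubulin across three independent repeats.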"}, "[7]": {"tested_on": "D283 medulloblastoma xenograft", "assay": "D283 subcutaneous xenograft in NOD-SCID mice", "type": "in vivo", "conditions": "oral, 14 days", "method_in_brief": "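D283 cells (5 × 106 in 200 μL, half Matrigel) were injected s.c. into the right flank of NOD-SCID mice. Mice were randomized at about 120 mm3 (n = 9/group) and dosed orally twice daily. Tumor size (caliper) and body weight were taken three times weekly. Mice were euthanized after 14 days of dosing and tumors weighed.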"}, "[8]": {"tested_on": "M2 markers CD206 and ARG1 in BMDM cells", "assay": "In vitro differentiation of BMDMs", "type": "cell-based, mouse", "conditions": "BMDM stimulated with CSF1, IL4, IL13; compound 100 nmol/L, 48 h", "method_in_brief": "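Mouse BMDMs were seeded at 2.5 × 10^6/well and grown 7 days in 10 ng/mL CSF1. CD206 and ARG1 were measured by flow cytometry. Three independent experiments, t-test.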"}, "[9]": {"tested_on": "U251 GBM xenograft tumors", "assay": "U251 subcutaneous xenograft in nude mice", "type": "in vivo", "conditions": "for tumor volume reduced: U251 xenograft; for expression of angiogenic markers CD31 and CD105: U251 tumor tissues; for expression of angiogenic markers CD31 and CD105 / expression of M2 phenotype macrophage marker(s) (CD206): IHC; for expression of M2 phenotype macrophage marker(s) (CD206): tumor tissue"}, "DBT mouse glioma [10]": {"tested_on": "DBT mouse glioma", "assay": "DBT model, combination with anti-PD-1", "type": "in vivo, BALB/c mice", "conditions": "SYHA1813 5 mg/kg p.o. twice daily, anti-PD-1 200 μg i.p. twice a week, or both"}, "[11]": {"tested_on": "intracranial glioma tumor U87MG", "assay": "Intracranial U87MG-luc tumor model in nude mice", "type": "in vivo", "conditions": "for median survival time: control 41 days"}, "c-Kit (D816H)": {"biological_target": "c-Kit (D816H) (Homo sapiens, UniProt P10721, D816H)", "sequence (P10721 26-976 D816H)": "as the sequence (P10721 26-976) above, with D791H counted along it", "assay": "ELISA kinase assay", "type": "biochemical"}, "mouse glioma GL261-luc": {"tested_on": "mouse glioma GL261-luc", "assay": "Intracranial GL261-luc model in immunocompetent mice", "type": "in vivo, C57BL/6 mice", "method_in_brief": "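Male C57BL/6 mice aged 4–6 weeks received 2 × 10^5 GL261-luc cells intracranially into the right frontal lobe. About 5 days after inoculation, mice were randomized by IVIS bioluminescence. Brain signal was then imaged once or twice weekly.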"}, "HUVEC": {"tested_on": "HUVEC", "assay": "VEGF-stimulated cell viability", "type": "cell-based", "conditions": "Homo sapiens, 72 h, read-out: IC50 HUVEC cell viability"}},
  "data": [
    {"compound": "Cc1cc(NC(=O)c2cccc3cc(-c4cccc5[nH]nc(N)c45)ccc23)ccc1F", "note": "[SYHA1813, 6-(3-amino-1H-indazol-4-yl)-N-(4-fluoro-3-methylphenyl)-1-naphthamide]", "values": [
      {"measurement": "IC50", "setting": "glioma cell lines", "value": "> 20", "unit": "µM"},
      {"measurement": "SPR binding to CSF1R", "setting": "CSF1R", "value": "robust binding signal"},
      {"measurement": "phosphorylation of RET in tumor tissue", "setting": "[1]", "value": "rarely inhibited"},
      {"measurement": "Cmax", "setting": "[2]; brain", "value": 1210, "unit": "ng/g"},
      {"measurement": "AUC(0-t)", "setting": "[2]; plasma", "value": 4540, "unit": "ng·h/mL"},
      {"measurement": "Cmax", "setting": "[2]; plasma", "value": 1420, "unit": "ng/mL"},
      {"measurement": "IC50", "setting": "c-Kit", "value": 162, "unit": "nM"},
      {"measurement": "tumor growth of DBT glioma and tumor weight", "setting": "DBT mouse glioma [3]; BALB/c mice", "value": "suppressed"},
      {"measurement": "CD8+ T cells in tumor tissue", "setting": "DBT mouse glioma [3]; IHC", "value": "dramatically increased"},
      {"measurement": "IC50", "setting": "VEGFR-1", "value": 2.8, "unit": "nM"},
      {"measurement": "inhibition relative to the control, most of the kinases", "setting": "panel of 328 kinases", "value": "less than 80%"},
      {"measurement": "tube formation of HUVECs", "setting": "tube formation of HUVECs", "value": "considerably blocked"},
      {"measurement": "Response Assessment in Neuro-Oncology (RANO)", "setting": "[4]; 5 mg once daily, 4 cycles, recurrent anaplastic oligodendrocytoma patient", "value": "stable disease"},
      {"measurement": "contrast-enhancement on T1-weighted images and vasogenic edema on FLAIR images", "setting": "[4]; 15 mg/day, recurrent GBM (WHO IV) patient, first follow-up", "value": "drastic reduction"},
      {"measurement": "cytotoxicity to cells with high expression of Aurora-B", "setting": "[5]", "value": "no apparent cytotoxicity"},
      {"measurement": "IC50", "setting": "VEGFR-3", "value": 4.3, "unit": "nM"},
      {"measurement": "IC50", "setting": "PDGFRα (V561D)", "value": 2.4, "unit": "nM"},
      {"measurement": "neovascularization in chick embryos", "setting": "[6]", "value": "significantly inhibited"},
      {"measurement": "phosphorylation of CSF1R and activation of downstream AKT", "setting": "phosphorylation of CSF1R", "value": "dramatically blocked"},
      {"measurement": "tumor growth in D283 xenograft", "setting": "[7]", "value": "effectively inhibited tumor growth"},
      {"measurement": "expression of M2 markers CD206 and ARG1", "setting": "[8]", "value": "significant decrease"},
      {"measurement": "tumor volume reduced", "setting": "[9]; 5 mg/kg orally twice daily", "value": 67.7, "unit": "%"},
      {"measurement": "tumor volume reduced", "setting": "[9]; 10 mg/kg orally twice daily", "value": 81.0, "unit": "%"},
      {"measurement": "body weight of the animals", "setting": "[9]; U251, U87MG and D283 xenograft models", "value": "not significantly changed"},
      {"measurement": "expression of angiogenic markers CD31 and CD105", "setting": "[9]", "value": "dramatically reduced"},
      {"measurement": "expression of M2 phenotype macrophage marker(s) (CD206)", "setting": "[9]", "value": "significantly inhibited"},
      {"measurement": "tumor growth", "setting": "DBT mouse glioma [10]", "value": "slightly inhibited"},
      {"measurement": "median survival time", "setting": "[11]; 20 mg/kg orally twice daily", "value": 54, "unit": "days"},
      {"measurement": "first death of mice", "setting": "[11]; 40 mg/kg group, control Day 31", "value": 43, "unit": "days"},
      {"measurement": "death of the last mouse", "setting": "[11]; 40 mg/kg group, control Day 52", "value": 75, "unit": "days"},
      {"measurement": "median survival time", "setting": "[11]; 40 mg/kg orally twice daily", "value": 58.5, "unit": "days"},
      {"measurement": "IC50", "setting": "c-Kit (D816H)", "value": 134, "unit": "nM"},
      {"measurement": "median survival time", "setting": "mouse glioma GL261-luc", "value": "prolonged median survival time"},
      {"measurement": "IC50", "setting": "HUVEC", "value": 13, "unit": "nM"}
    ]},
    {"compound": "Cn1nnc2c(C(N)=O)ncn2c1=O", "note": "[TMZ, temozolomide, reference compound]", "values": [
      {"measurement": "tumor growth in D283 xenograft", "setting": "[7]", "value": "dramatically insensitive"}
    ]},
    {"compound": "FC(F)(F)c1ccc(CNc2ccc(Cc3c[nH]c4ncc(Cl)cc34)cn2)cn1", "note": "[PLX3397, reference compound]", "values": [
      {"measurement": "expression of M2 markers CD206 and ARG1", "setting": "[8]", "value": "significant decrease"}
    ]},
    {"compound": "CNC(=O)c1ccccc1Sc1ccc2c(/C=C/c3ccccn3)n[nH]c2c1", "note": "[Axitinib, reference compound]", "values": [
      {"measurement": "expression of angiogenic markers CD31 and CD105", "setting": "[9]", "value": "effectively suppressed"},
      {"measurement": "expression of M2 phenotype macrophage marker(s) (CD206)", "setting": "[9]", "value": "no significant changes"},
      {"measurement": "median survival time", "setting": "[11]; 40 mg/kg orally twice daily", "value": 41, "unit": "days"}
    ]}
  ]
}
